# Source: PubChem
# L major viab: inhibitors of Leishmania major promastigote growth | Leishmania major promastigotes, resazurin fluorescence viability | inhibition, % at 10 µM | 200,000 compounds, 9% hits | AID 1063;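 further: promastigotes grown with compound for 44 hours at 28 °C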
# Wee1 stabilizer: human Wee1 degradation inhibition, primary screen; P30291; HeLa Luc-Wee1K328M stability, luciferase luminescence; 100% = proteasome inhibitor MG132 effect; reporter increase, % at 5 µM; 220,000 compounds, 1.2% hits; AID 1321;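 active means activation above the mean of all tested compounds plus 3 SD, set per screening run, cut at about 8.8% in these data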;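 further: cells exposed to compound for 20 h before luminescence read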
# Target sequence (P30291 whole entry K328M): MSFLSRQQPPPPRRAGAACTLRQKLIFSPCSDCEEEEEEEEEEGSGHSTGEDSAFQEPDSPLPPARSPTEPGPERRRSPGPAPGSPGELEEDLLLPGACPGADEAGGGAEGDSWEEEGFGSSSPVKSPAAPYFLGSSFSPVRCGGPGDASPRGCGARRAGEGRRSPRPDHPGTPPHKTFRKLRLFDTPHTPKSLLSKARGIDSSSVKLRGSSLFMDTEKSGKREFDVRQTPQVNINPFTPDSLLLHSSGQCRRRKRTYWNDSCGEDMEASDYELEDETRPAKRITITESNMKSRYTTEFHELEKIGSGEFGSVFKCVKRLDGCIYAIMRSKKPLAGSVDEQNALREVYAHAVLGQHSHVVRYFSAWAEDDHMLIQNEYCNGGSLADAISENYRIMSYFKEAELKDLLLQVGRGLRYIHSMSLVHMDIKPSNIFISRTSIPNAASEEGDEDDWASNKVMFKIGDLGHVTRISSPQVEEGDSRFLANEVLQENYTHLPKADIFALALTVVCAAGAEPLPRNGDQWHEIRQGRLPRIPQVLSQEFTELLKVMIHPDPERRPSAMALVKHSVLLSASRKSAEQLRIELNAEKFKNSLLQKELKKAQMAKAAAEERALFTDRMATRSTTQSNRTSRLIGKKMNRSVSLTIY
# CHOP inhibitor: inhibitors of CHOP induction in ER stress response; CHO-K1 CHOP-promoter luciferase, tunicamycin-induced, 15-18 h; inhibition, % at 10 µM; 220,000 compounds, 3.8% hits; AID 2732;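 active means compounds that reduced the stress-induced luciferase reporter signal by more than about 70% of percent inhibition, limit read from the data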
# Arbovirus inh: arbovirus infection inhibition | arbovirus infection cell-based antiviral screen | inhibition, % at 10 µM | 200,000 compounds, 0.37% hits; in the data active means inhibition above about 30%
# PKD1 inh: inhibitors of human PKD1 kinase | 200,000 compounds, 0.056% hits | Q15139 | inhibition, % (no concentration beside the values) | PKD1 kinase fluorescence polarization assay | AID 797
# Rad51 HR inh: blocks human Rad51 in homologous recombination | hRad51 DNA strand exchange, fluorescence dequenching | inhibition, % at 10 µM | Q06609 | AID 1385 | 200,000 compounds, 0.085% hits;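 active means inhibition above 40% at the single screening dose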
#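 Test system: preformed human Rad51 ssDNA filaments. Compound dosing: single dose, 10 µM final compound. Incubation: filaments 15 min 37 °C, then compound 30 min. Technique: FRET fluorescence dequenching, excitation 485 nm, emission 520 nm. Read-out basis: percent inhibition from fluorescence, normalised to plate control and blank means. Benchmarks: plate controls and plate blanks.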
# Hits are given with their value; 0 = inactive; - = no result given. Shown are actives, neighbours in structure and some others; about 12% of the full set was active somewhere. Unless noted, no stated cut-off is given here; in the data, active means inhibition above about 50%; inactive means the rest.
SMILES,L major viab,Wee1 stabilizer,CHOP inhibitor,Arbovirus inh,PKD1 inh,Rad51 HR inh
c1ccc(-c2nnc(-c3ccccn3)c(-c3ccccn3)n2)nc1,-,0,0,-,-,0
CCCCNC(=O)O/N=C(\N)CS(=O)(=O)C(C)(C)C,-,0,0,-,-,0
CC/C(=N\Nc1ccc([N+](=O)[O-])cc1)c1ccccc1,0,0,75,0,0,0
O=C(NCC(c1cccnc1)N1CCN(c2ccccc2F)CC1)c1cccc(Cl)c1 (stereo not drawn),94.4,0,0,0,0,0
CNC1=C(N(C(C)=O)c2ccc(Br)cc2)C(=O)c2ccccc2C1=O,99,0,0,0,0,0
C/C(=N\NC(=O)CNc1cccc(C)c1)c1ccc(Br)s1,57,0,0,0,0,0
Cn1nnc2cc(C(=O)N3CCC(c4ccccc4)C3)ccc21 (stereo not drawn),0,0,0,0,0,0
Cc1onc(-c2ccccc2)c1C(=O)OCC(=O)Nc1cc(S(=O)(=O)N2CCOCC2)ccc1Cl,0,0,0,0,0,0
O=C(C1CC1)N1CCc2cc(S(=O)(=O)NC3CCN(Cc4ccccc4)CC3)ccc21,59,0,0,0,0,-
Cc1c(Cl)ccc2c(C(=O)NCCN3CCCCC3)cc(-c3ccccn3)nc12,79,0,0,0,0,0
CCOc1ccc(/C(CC)=N/NC(=O)C2(C)CC2(Br)Br)cc1 (stereo not drawn),58,0,0,0,0,0
O=C(Nc1nc2cc3c(cc2s1)OCO3)c1ccco1,-,0,0,-,-,-
CCCCN1C(=O)c2ccc(C(=O)Nc3cccc(C)c3C)cc2C1=O,0,0,76,0,0,0
S=c1[nH]nc(CCCc2n[nH]c(=S)o2)o1,-,0,0,-,-,0
CCOC(=O)c1c(NC(=S)NC(=O)c2ccc(Cn3cc(Cl)cn3)o2)sc2c1CCC(C)C2 (stereo not drawn),0,0,77,0,0,0
O=C(NCC(c1cccnc1)N1CCN(c2ccc(F)cc2)CC1)c1ccc(F)cc1 (stereo not drawn),88,0,0,0,0,0
O=C1c2cccc3cccc(c23)C(=O)N1CC1CCN(S(=O)(=O)c2ccc(F)cc2)CC1,98,0,0,0,0,0
COC(=O)C(NC(=O)c1ccc(F)cc1)(Nc1ncc(S(=O)(=O)c2ccc([N+](=O)[O-])cc2)s1)C(F)(F)F (stereo not drawn),58,0,0,0,0,0
Cc1cccc(OC(C)C(=O)N/N=C\c2ccncc2)c1 (stereo not drawn),0,0,0,0,0,-
CC(=O)Nc1cc(OC(C)=O)c2nonc2c1OC(C)=O,101,0,-,-,0,0
CC[n+]1c(/C=C(\C)SC)sc2ccccc21,65,0,0,0,0,0
Cc1ccc(OCCCOc2cccc3cccnc23)cc1C,0,0,0,0,0,0
Cc1ccc(-n2nnc3c(=O)n(CC(=O)NCc4ccccc4)cnc32)cc1,0,14.7,0,0,0,0
Cc1nc(-n2[nH]c3c(c2=O)CCCC3)[nH]c(=O)c1Cc1ccccc1,96,0,0,0,0,0
Cc1ccc(-n2c(C)cc(C(=O)COC(=O)c3ccc[nH]c3=O)c2C)cc1,70.2,0,0,0,0,0
SMILES,L major viab,Wee1 stabilizer,CHOP inhibitor,Arbovirus inh,PKD1 inh,Rad51 HR inh
S=C1NC2(CCCCC2)NN1c1ccccc1,81,0,0,0,0,-
O=C1NC(c2ccccc2)=C(c2nc3ccccc3s2)C(c2ccc(O)cc2)N1 (stereo not drawn),81,0,0,0,0,0
CCOC(=O)c1sc(NC(=O)c2ccc(CC)s2)nc1C,0,0,71,0,0,0
O=C(NC12CC3CC(CC(C3)C1)C2)N1CCN(C(=O)c2ccco2)CC1,0,0,0,0,0,0
CCOc1ccc(-c2nnc(NC(=O)c3ccc(OCC(C)C)c(OC)c3)o2)cc1,98.1,0,90.8,0,0,0
CN(CC(=O)Nc1ccc(F)c(F)c1F)C1CCCCC1,0,0,75.1,0,0,0
Cc1cccc(-c2nnc3n2N=C(c2ccccc2)CS3)c1,0,0,0,0,0,0
Cc1cc(N)n(-c2ccccn2)n1,-,0,0,-,-,0
Cc1cccc(NC(=O)CCCn2cc([N+](=O)[O-])cn2)n1,0,0,0,0,0,0
O=C(CSc1nnc(Nc2ccccc2)s1)Nc1ccc(S(=O)(=O)N2CCOCC2)cc1,0,0,0,0,0,0
N#Cc1c(N)nc2c(c1-c1ccc(F)cc1)c(=O)nc1sccn12,0,0,0,0,0,0
COc1ccc(CCNC(=O)CCN2C(=O)COc3ccc(C)cc32)cc1OC,0,0,0,0,0,0
Cc1nc(-c2ccccc2)[nH]c(=O)c1Oc1ccc(Cl)cc1Cl,-,0,0,-,-,0
COC(=O)c1sccc1NC(=S)N1C(C)CCCC1C (stereo not drawn),0,0,0,0,0,0
Cc1ccccc1NN1C(=O)C=CC1=O,0,0,0,0,0,0
C/C(=N\NC(=O)c1nn(C)c(C)c1Br)c1ccc(NC(=O)c2ccccc2F)cc1,0,0,0,0,0,-
Cc1noc(C)c1COC(=O)CCCc1c[nH]c2ccccc12,0,0,0,0,0,-
O=c1c2ccccc2n(Cc2cccc(F)c2)c(=O)n1C1CCCC1,64.5,0,81.6,0,0,0
O=C(CNC(=O)c1cccc(Cl)c1)N/N=C/C=C/c1ccccc1,0,0,0,0,0,0
Cc1ccccc1OCCn1cnc2cc([N+](=O)[O-])ccc2c1=O,73.0,0,0,0,0,0
O=C(NCc1ccco1)N1c2ccccc2Sc2ccccc21,62,0,0,0,0,0
CC1CN(S(=O)(=O)c2ccc(C(=O)Nc3nnc(-c4ccccn4)o3)cc2)CC(C)O1 (stereo not drawn),0,0,0,0,0,0
CN(C)CCN(C)Cc1ccccc1Sc1cccc2ccccc12,100,0,0,0,0,0
CCC/C(O)=C1\C(=O)CC(c2ccccc2)CC1=NC(C)C(=O)O (stereo not drawn),0,0,0,0,0,0
N#Cc1c(N2CCCCC2)nc(N2CCCCC2)c2c1CCN(Cc1ccccc1)C2,100,0,0,0,0,-
SMILES,L major viab,Wee1 stabilizer,CHOP inhibitor,Arbovirus inh,PKD1 inh,Rad51 HR inh
Cc1ccc(-n2c(C)cc(C(=O)CN3CCCCC3)c2C)cc1,86.0,0,0,0,0,0
O=c1c(C=Nc2ccc(Cl)cc2)c[nH]n1-c1cccc(Cl)n1,0,0,83,0,0,0
COc1ccc(-c2nnc(Nc3ccc(OC)c(C(=O)N4CCCCC4)c3)c3ccccc23)cc1,53,0,0,0,0,0
Cc1ccc(-n2c(C)cc(/C([O-])=C(/C(=S)Nc3ccc(F)c(Cl)c3)[n+]3ccccc3)c2C)cc1,91,0,0,0,0,0
CCC(=O)NS(=O)(=O)c1ccc(-c2c(-c3ccccc3)noc2C)cc1,-,-,-,-,-,0
COC(=O)c1cc(COc2ccc3oc(C)c(C(=O)OC(C)C)c3c2)c(C)o1,0,0,0,0,0,0
